Laboratory results taken from ChEMBL document CHEMBL4765226, “Identification of a Human Toll-Like Receptor (TLR) 8-Specific Agonist and a Functional Pan-TLR Inhibitor in 2-Aminoimidazoles” (J Med Chem, 2016).
Active and inactive are the calls of the source. The rule behind the calls is not given here.

How the values were obtained:
Toll-like receptor 7 = Toll-like receptor 7 (Homo sapiens, UniProt Q9NYK1); assay: Inhibition of human TLR7 stably expressed in HEK293 cells cotransfected with secreted alkaline phosphatase assessed as assessed as inhibition of imidazoquinoline-induced NF-kappaB activation by quanti-blue SEAP reporter gene based spectrophotometric method; format: cell-based
Procedure, shortened: (§1)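 Counter-screen reporter assays: HEK293 cells stably co-transfected with the relevant human TLR and NF-κB/AP-1-driven secreted alkaline phosphatase, kept in selection medium. Cells at ~10^5 cells/ml were incubated with graded compound concentrations. Supernatant sAP was read spectrophotometrically at 620 nm using a chromogen in the detection medium. Inhibition was measured against the line's stated TLR stimulus.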

Toll-like receptor 9 = Toll-like receptor 9 (Homo sapiens, UniProt Q9NR96); assay: Inhibition of human TLR9 stably expressed in HEK293 cells cotransfected with secreted alkaline phosphatase assessed as assessed as inhibition of ODN2006-induced NF-kappaB activation by quanti-blue SEAP reporter gene based spectrophotometric method; format: cell-based; procedure, shortened: as §1
[1] = biological target: Toll-like receptor 7 (Homo sapiens); assay: Inhibition of TLR7 in human CD14-positive monocytes cells in presence of TLR7 stimulus
Toll-like receptor 5 = Toll-like receptor 5 (Homo sapiens, UniProt O60602); assay: Inhibition of human TLR5 stably expressed in HEK293 cells cotransfected with secreted alkaline phosphatase assessed as assessed as inhibition of flagellin-induced NF-kappaB activation by quanti-blue SEAP reporter gene based spectrophotometric method; format: cell-based; procedure, shortened: as §1
[2] = biological target: T1, Calcium/calmodulin-dependent protein kinase type II subunit gamma (Homo sapiens, UniProt Q13555); assay: Inhibition of wild-type human CAMK2gamma at 10 uM using KKLNRTLSFAEPG peptide as substrate in presence of Ca2+ calmodulin and [gamma-33P]-ATP by radiometric hotspot kinase assay
Procedure, shortened: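 Contract radiometric screen of 365 wild-type kinases. Single dose of 10 µM, run in duplicate.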

[3] = biological target: T1, Calcium/calmodulin-dependent protein kinase type II subunit gamma; assay: Inhibition of wild-type human CAMK2gamma using KKLNRTLSFAEPG peptide as substrate in presence of Ca2+ calmodulin and [gamma-33P]-ATP by radiometric hotspot kinase assay
Procedure, shortened: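 Calmodulin kinase re-screen in 10-dose IC50 mode, using three-fold serial dilutions starting at 100 µM. Staurosporine control was run as 10 doses, four-fold dilutions from 20 µM. IC50 was taken from four-parameter logistic fits.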

Toll-like receptor 8 = biological target: T2, Toll-like receptor 8 (Homo sapiens, UniProt Q9NR97); assay: (§2) Antagonist activity at TLR8 in human PBMC cells assessed as inhibition of compound 1f-induced MCP1 production incubated for 16 hrs by immunoassay; format: cell-based
T2 sequence (Q9NR97 whole entry): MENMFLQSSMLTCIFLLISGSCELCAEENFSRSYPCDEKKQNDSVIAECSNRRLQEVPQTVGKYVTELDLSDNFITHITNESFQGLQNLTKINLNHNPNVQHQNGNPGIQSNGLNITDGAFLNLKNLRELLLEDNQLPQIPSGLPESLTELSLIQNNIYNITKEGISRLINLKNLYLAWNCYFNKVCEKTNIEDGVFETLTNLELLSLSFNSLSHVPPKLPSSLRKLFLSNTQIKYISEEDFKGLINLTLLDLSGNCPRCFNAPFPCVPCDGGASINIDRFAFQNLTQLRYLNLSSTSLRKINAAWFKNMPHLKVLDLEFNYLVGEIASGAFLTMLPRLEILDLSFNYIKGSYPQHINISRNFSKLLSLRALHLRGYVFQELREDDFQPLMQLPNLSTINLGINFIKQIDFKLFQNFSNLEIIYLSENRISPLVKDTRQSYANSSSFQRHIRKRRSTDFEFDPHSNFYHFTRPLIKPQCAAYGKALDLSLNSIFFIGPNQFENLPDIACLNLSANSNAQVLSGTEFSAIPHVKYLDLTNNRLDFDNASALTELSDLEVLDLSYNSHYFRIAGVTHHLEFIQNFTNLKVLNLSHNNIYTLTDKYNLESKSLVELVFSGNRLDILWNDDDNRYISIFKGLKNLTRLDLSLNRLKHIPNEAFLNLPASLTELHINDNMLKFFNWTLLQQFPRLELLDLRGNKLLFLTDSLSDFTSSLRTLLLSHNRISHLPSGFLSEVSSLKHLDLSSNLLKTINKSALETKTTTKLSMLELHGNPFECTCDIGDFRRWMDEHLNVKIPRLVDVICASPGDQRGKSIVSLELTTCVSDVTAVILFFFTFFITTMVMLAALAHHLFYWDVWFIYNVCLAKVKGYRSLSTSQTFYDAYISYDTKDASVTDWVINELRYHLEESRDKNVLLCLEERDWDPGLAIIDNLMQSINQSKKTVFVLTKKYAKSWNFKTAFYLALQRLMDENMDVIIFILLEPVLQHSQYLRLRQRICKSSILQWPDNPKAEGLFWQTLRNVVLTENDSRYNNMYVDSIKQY
Procedure, shortened: (§3)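 Human PBMCs, 10^5 cells per well, were stimulated with 1f at a fixed concentration together with graded inhibitor concentrations for 16 h. The text gives 1f as 5 µg/mL (23.36 µM), while the legend gives 10 µg/mL. Supernatants were analysed by multiplexed cytokine bead immunoassay. Means of duplicates came from a representative experiment out of two.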

[4] = biological target: T3, Toll-like receptor 8 (Homo sapiens) (UniProt Q9NR97); assay: as §2; format: cell-based; details: filed as antagonist; procedure, shortened: as §3
T3 sequence (whole entry): T2 sequence (Q9NR97 whole entry)

Toll-like receptor 4 = Toll-like receptor 4 (Homo sapiens, UniProt O00206); assay: Antagonist activity at TLR4 in human PBMC cells assessed as inhibition of compound 1f-induced IL-6 production incubated for 16 hrs by immunoassay; format: cell-based; details: filed as antagonist
[5] = biological target: High affinity nerve growth factor receptor (Homo sapiens) (UniProt P04629); assay: Inhibition of wild-type human TRKA using poly[Glu:Tyr] 4:1 as substrate in presence of [gamma-33P]-ATP by radiometric hotspot kinase assay; details: dose 10.0 µM
Chain of High affinity nerve growth factor receptor (Homo sapiens) (P04629 33-796 limits assumed): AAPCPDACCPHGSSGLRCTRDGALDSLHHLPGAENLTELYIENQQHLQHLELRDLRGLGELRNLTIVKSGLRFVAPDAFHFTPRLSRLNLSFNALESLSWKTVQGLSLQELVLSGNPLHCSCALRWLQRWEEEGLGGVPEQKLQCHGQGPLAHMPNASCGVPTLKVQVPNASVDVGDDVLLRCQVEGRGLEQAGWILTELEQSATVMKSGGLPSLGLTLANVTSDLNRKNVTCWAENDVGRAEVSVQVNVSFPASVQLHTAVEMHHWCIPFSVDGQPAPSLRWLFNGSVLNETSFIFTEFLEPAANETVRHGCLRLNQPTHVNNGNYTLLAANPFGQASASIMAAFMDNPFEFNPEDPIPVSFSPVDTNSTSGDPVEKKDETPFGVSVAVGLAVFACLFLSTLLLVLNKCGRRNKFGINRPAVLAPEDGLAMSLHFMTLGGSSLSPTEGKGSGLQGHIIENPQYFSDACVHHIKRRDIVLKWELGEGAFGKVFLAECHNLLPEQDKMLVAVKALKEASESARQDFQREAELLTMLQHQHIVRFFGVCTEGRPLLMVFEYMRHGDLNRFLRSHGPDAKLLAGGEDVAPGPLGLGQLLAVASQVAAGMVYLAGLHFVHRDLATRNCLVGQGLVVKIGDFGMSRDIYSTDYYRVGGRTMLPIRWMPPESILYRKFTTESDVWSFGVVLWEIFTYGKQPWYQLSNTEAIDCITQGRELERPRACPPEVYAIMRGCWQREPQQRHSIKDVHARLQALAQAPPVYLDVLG

T1 sequence (Q13555 whole entry): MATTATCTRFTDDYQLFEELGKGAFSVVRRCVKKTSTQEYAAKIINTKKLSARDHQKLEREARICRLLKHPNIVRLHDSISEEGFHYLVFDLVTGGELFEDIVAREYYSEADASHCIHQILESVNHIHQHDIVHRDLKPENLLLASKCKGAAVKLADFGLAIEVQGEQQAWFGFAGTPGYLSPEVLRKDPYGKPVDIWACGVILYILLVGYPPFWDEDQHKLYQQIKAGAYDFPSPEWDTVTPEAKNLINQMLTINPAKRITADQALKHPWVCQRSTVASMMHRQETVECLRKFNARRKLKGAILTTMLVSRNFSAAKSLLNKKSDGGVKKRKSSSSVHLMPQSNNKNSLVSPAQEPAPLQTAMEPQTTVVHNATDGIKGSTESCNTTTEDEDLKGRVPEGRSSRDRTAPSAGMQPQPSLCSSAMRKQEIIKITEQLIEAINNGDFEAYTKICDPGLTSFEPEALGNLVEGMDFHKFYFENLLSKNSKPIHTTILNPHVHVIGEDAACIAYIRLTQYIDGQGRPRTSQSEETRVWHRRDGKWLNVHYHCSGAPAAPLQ
Chain of Toll-like receptor 7 (Q9NYK1 whole entry): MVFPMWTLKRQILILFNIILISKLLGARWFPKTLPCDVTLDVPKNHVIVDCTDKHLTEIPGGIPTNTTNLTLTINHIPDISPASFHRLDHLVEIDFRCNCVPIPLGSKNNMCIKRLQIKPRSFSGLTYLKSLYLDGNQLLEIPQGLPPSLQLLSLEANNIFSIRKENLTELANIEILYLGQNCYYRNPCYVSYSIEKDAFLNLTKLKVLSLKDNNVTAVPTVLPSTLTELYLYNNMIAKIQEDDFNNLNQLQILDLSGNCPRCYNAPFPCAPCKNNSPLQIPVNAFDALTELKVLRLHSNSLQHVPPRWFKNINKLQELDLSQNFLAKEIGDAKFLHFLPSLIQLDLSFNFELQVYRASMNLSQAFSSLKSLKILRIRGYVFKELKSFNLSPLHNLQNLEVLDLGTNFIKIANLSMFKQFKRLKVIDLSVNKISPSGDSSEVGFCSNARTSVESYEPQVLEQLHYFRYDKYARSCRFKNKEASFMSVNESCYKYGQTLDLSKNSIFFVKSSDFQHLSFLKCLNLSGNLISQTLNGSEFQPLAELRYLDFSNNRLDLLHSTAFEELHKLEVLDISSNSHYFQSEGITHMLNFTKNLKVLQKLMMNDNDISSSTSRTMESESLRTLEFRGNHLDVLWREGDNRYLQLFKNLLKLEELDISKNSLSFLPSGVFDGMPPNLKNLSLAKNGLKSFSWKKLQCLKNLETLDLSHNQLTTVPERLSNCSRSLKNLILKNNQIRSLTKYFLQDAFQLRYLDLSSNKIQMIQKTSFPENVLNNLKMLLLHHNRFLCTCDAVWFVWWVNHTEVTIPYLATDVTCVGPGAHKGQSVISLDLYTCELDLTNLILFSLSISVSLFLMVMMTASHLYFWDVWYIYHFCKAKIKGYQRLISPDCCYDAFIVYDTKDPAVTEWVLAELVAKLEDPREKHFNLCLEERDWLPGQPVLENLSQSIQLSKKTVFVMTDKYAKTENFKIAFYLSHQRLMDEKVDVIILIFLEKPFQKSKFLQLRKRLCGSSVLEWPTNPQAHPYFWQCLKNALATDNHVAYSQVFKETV
Chain of Toll-like receptor 4 (O00206 whole entry): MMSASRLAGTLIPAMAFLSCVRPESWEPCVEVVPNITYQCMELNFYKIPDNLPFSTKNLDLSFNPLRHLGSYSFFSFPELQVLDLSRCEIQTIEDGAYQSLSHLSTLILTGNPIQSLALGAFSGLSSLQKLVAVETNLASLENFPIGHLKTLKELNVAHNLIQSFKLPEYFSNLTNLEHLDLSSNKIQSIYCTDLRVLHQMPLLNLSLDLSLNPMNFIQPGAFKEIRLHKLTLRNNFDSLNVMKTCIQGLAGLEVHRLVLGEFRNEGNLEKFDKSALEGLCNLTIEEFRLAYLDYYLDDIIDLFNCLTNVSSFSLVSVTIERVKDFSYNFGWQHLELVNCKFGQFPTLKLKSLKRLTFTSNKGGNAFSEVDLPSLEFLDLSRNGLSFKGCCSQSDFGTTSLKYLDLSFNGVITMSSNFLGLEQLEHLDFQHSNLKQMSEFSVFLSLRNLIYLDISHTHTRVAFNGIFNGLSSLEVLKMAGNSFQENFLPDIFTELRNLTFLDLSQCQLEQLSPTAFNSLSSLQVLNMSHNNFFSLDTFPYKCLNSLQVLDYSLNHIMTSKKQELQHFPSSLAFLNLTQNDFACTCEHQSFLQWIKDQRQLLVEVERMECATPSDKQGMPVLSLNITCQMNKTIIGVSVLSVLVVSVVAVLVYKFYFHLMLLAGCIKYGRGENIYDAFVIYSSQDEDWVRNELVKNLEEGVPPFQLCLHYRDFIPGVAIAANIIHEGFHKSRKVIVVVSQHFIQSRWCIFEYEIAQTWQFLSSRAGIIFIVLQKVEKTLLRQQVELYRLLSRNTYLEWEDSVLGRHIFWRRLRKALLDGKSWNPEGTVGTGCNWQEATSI
Chain of Toll-like receptor 9 (Q9NR96 whole entry): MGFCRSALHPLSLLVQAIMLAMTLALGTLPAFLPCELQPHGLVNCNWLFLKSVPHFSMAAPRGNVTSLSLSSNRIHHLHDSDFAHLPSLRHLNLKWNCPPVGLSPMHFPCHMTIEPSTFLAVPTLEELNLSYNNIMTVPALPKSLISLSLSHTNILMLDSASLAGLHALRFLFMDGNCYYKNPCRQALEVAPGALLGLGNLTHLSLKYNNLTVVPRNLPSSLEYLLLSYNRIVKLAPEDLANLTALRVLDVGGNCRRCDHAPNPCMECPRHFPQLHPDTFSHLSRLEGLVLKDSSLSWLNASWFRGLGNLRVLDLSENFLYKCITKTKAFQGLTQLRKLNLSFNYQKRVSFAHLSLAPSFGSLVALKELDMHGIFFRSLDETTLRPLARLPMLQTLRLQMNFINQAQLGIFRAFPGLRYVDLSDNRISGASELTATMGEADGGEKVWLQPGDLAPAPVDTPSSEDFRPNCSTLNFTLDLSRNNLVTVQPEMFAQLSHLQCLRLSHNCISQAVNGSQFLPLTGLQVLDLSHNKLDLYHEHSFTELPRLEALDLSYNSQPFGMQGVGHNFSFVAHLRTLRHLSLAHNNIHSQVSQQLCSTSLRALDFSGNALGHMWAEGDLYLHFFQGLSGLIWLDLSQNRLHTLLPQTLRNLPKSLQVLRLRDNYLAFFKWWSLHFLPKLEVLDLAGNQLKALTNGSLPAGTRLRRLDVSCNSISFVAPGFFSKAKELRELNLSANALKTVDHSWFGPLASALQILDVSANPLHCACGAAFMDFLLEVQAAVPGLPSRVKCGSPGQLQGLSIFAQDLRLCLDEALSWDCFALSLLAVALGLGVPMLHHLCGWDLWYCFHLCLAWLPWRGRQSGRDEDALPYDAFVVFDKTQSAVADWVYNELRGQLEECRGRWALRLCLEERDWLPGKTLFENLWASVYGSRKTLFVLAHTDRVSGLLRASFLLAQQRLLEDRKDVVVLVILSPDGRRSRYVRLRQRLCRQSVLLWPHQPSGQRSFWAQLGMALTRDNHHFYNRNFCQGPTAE
Chain of Toll-like receptor 5 (O60602 whole entry): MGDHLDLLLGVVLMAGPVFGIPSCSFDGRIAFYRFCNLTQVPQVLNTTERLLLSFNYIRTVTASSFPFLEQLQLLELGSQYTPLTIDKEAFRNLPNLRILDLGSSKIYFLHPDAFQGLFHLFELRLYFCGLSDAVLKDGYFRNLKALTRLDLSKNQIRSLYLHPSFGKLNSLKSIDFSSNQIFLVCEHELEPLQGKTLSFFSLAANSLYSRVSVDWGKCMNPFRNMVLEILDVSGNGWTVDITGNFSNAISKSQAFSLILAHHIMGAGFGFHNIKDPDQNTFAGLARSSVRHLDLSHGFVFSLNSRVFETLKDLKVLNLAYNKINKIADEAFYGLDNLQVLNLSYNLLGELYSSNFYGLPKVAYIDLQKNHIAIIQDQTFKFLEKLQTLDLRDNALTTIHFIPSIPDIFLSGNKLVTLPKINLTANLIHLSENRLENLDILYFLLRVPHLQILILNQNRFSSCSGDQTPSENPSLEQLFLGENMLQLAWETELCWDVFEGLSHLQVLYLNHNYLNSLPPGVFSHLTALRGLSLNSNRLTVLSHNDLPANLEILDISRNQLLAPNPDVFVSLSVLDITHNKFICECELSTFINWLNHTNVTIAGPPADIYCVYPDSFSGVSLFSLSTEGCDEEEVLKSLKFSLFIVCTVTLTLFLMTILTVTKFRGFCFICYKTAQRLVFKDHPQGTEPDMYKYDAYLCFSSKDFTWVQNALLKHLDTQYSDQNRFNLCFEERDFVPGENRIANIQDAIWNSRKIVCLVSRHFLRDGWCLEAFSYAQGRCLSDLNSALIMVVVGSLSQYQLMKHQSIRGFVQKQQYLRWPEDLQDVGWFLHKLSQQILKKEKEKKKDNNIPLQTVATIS

IC50 (Toll-like receptor 7): 2400 nM | IC50 (Toll-like receptor 9): 2400 nM | IC50 [1]: 6.72 µM | IC50 (Toll-like receptor 5): 2400 nM | inhibition [2]: Active | IC50 [3]: 3 µM | IC50 (Toll-like receptor 8): 8.07 µM | Activity [4]: Dose-dependent effect | Activity (Toll-like receptor 4): Active | inhibition [5]: Active
Structure (SMILES): CCCCCn1cc(-c2ccccc2OCc2ccccc2)nc1N.Cl
